TAAR1 agonist – human TAAR1 agonism. activation, % at 3 µM. CHO RD-HGA16 TAAR1, Fluo-8 calcium fluorescence; vehicle wells 0%, saturating PEA agonist 100%. Q96RJ0. 360,000 compounds, 0.99% hits;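 active = activation above the mean activation of all test compounds in the run plus 3 SD, cut at about 38% in these data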
Target sequence (Q96RJ0 whole entry, looked up): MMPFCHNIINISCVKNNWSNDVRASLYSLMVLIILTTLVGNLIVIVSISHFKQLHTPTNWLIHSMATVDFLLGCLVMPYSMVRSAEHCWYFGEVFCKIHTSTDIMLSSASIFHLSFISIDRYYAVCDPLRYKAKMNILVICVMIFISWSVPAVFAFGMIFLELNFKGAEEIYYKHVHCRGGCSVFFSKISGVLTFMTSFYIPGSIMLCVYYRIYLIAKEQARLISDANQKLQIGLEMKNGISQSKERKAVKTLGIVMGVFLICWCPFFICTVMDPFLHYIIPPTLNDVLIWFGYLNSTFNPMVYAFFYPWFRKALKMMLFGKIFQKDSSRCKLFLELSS
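test system = CHO RD-HGA16 cells carrying human TAAR1 plus Gα16 | schedule = 17-24 h seeding, 75 min 37 °C dye, 30 min RT | compound dosing = 3 µM single concentration | control set = DMSO and PEA EC100 | replicates = n 1 | signal = Fluo-8 fluorescence, 5 s baseline then 140 s kinetic read | measure = percent activation vs PEA EC100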
core dimer inh – blocks dimerization of HCV core protein; TR-FRET GST/Flag-core106 dimerization, 1536-well; inhibition, % at 5 µM; 300,000 compounds, 0.33% hits;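 active = inhibition above the mean of all tested compounds plus 3 SD, set per screening campaign, cut at about 45% in these data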
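Test system: GST/Flag-tagged HCV core106 proteins; Medium: KF-containing HEPES buffer, pH 7.45, DTT, CHAPS, BSA; Times: compound-protein-antibody incubation 4 h at 22.5 °C; Detection: TR-FRET 671 and 617 nm emission; Benchmarks: wells lacking GST-core106 and wells with excess unlabelled core106.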
rCAG RNA binder – binds r(CAG) RNA repeats; r(CAG) RNA repeat, TO-PRO-1 dye displacement fluorescence; inhibition, % at 3 µM; 370,000 compounds, 1.3% hits; AID 651821;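 active = inhibition above the plate cutoff, the mean of all test compounds on that plate plus 3 SD, cut at about 35% in these data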;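 note: 0% = DMSO alone and 100% = 100 µM mitoxantrone as full dye displacement; higher means more dye released from RNA so lower well fluorescence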
TAAR1 antagonist – human TAAR1 antagonism; Q96RJ0; 360,000 compounds, 1.5% hits; CHO RD-HGA16 TAAR1, Fluo-8 calcium fluorescence, antagonist; inhibition, % at 3 µM;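 active = inhibition above a per-plate cutoff, the mean inhibition of test compounds on that plate plus 3 SD, cut at about 49% in these data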;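 note: 0% = DMSO plus EC80 beta-PEA response and 100% = DMSO alone without agonist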
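Test system: hTAAR1-expressing CHO RD-HGA16 cells, Gα16-coupled; Probe or stimulus: EC80 β-phenethylamine stimulus; Compound dosing: single nominal final test compound concentration of 3 µM; Timing: 140 s kinetic read after compound, 140 s after agonist; Signal: Fluo-8 calcium-sensitive fluorescence; Measure: % inhibition of agonist calcium response; Controls: DMSO and EC80 PEA controls.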
NS3 helicase inh – inhibitors of Hepatitis C virus NS3 helicase; 290,000 compounds, 0.56% hits; NS3 helicase DNA unwinding, Cy5 molecular beacon fluorescence; inhibition, % at 10.9 µM;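 active = inhibition above the mean of all tested compounds plus 3 SD, set per campaign, cut at about 35% in these data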;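 note: 0% = DMSO wells and 100% = thioflavine S control wells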
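test system = hepatitis C virus NS3 helicase domain fragment enzyme | reagent = annealed dual-labelled DNA beacon duplex, ATP-started | times = 1 h at 25 °C | detection = Cy5 fluorescence, 0 and 60 min reads | read-out basis = percent inhibition from t60/t0 fluorescence ratio | control set = DMSO and thioflavine S | replication = one well per compound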
rCAG binder conf – r(CAG) RNA repeat binding, confirmation; inhibition, % at 3 µM; TO-PRO-1 dye displacement fluorescence; shares compounds with rCAG RNA binder; 4,300 compounds, 70% hits;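 active = inhibition above a per-plate cutoff, the mean inhibition of sample wells plus 3 SD, cut at about 35% in these data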;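 note: loss of TO-PRO-1 fluorescence as compound displaces dye from 1x1 AA loop RNA; 0% = DMSO only wells and 100% = 100 µM mitoxantrone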
DNA CAG counter – DNA CAG dye complex inhibition counter-screen | shares compounds with rCAG RNA binder | AID 652068 | inhibition, % at 3 µM | 4,300 compounds, 94% hits | d(CAG) DNA oligo TO-PRO-1 dye displacement, fluorescence;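 active = inhibition above its plate's cutoff, the mean test-well inhibition plus 3 SD, cut at about 4.8% in these data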;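 note: 0% = DNA dye mix with DMSO and 100% = 100 µM mitoxantrone; hits displace the dye from DNA and so lower well fluorescence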
Numbers without * were called inactive; ! = a repeat was not active. Compounds with a hit are over-represented: about 3.7% of the library has one in this group of screens.

What do the screens show for `COc1ccccc1OCC(=O)Nc1nc(-c2ccc(S(=O)(=O)N3CCOCC3)cc2)cs1`?
TAAR1 agonist: 18; core dimer inh: 14; rCAG RNA binder: 4; TAAR1 antagonist: 36; NS3 helicase inh: -22

What do the screens show for `O=C(CSc1nnc(-c2cccs2)o1)Nc1cc(Cl)cc(Cl)c1`?
rCAG RNA binder: 7

What do the screens show for `N#C/C(=C(/O)CN1CCN(c2ccccc2F)CC1)c1nc(-c2ccccc2)cs1`?
TAAR1 agonist: 13; core dimer inh: -10; rCAG RNA binder: 58*; TAAR1 antagonist: -2; NS3 helicase inh: 5; rCAG binder conf: 49*; DNA CAG counter: 16*

What do the screens show for `Cc1c(CC(=O)O)c(=O)oc2cc(OCc3nn[nH]n3)ccc12`?
TAAR1 agonist: 1; core dimer inh: 0; rCAG RNA binder: 0; TAAR1 antagonist: 10; NS3 helicase inh: -3

What do the screens show for `COc1ccc(-c2cc(-c3ccc(O)cc3)nc(N)c2C#N)cc1`?
TAAR1 agonist: 12; core dimer inh: 7; rCAG RNA binder: 8; TAAR1 antagonist: 27; NS3 helicase inh: 11

How did O=c1oc2ccccc2c(Nc2cc3ccccc3cc2O)c1[N+](=O)[O-] do in these assays?
TAAR1 agonist: 2; core dimer inh: 27; rCAG RNA binder: 41*; TAAR1 antagonist: 2; NS3 helicase inh: 33; rCAG binder conf: 56*; DNA CAG counter: 20*

Results for O=C(Nc1ccc(Cl)c(S(=O)(=O)N2CCOCC2)c1)c1ccccn1 ?
TAAR1 agonist: 8; core dimer inh: -5; rCAG RNA binder: 0; TAAR1 antagonist: 20; NS3 helicase inh: -14

What do the screens show for `O=[N+]([O-])c1ccccc1N=Nc1ccc(O)cc1O`?
TAAR1 agonist: 1; rCAG RNA binder: 16; TAAR1 antagonist: -13

How did Cc1c(CCC(=O)O)c(=O)oc2cc3occ(-c4ccc(Br)cc4)c3cc12 do in these assays?
TAAR1 agonist: 1; core dimer inh: 26; rCAG RNA binder: 37*; TAAR1 antagonist: -6; NS3 helicase inh: -16; rCAG binder conf: 62*; DNA CAG counter: 24*

How did COc1ccc(CCNC(=O)c2cc(C(=O)c3cc(Cl)ccc3O)cn(CCc3ccc(OC)cc3)c2=O)cc1 do in these assays?
TAAR1 agonist: 4; core dimer inh: 23; rCAG RNA binder: 7; TAAR1 antagonist: 47; NS3 helicase inh: 2

What do the screens show for `CCCc1nn2c(N)c(/C=C3\C=Nc4ccccc43)c(=O)nc2s1`?
TAAR1 agonist: 4; core dimer inh: -17; rCAG RNA binder: 51*!; TAAR1 antagonist: 29; NS3 helicase inh: 3; rCAG binder conf: 49*; DNA CAG counter: 14*

How did CCOc1cccc(C=NNc2ccc(S(=O)(=O)Nc3ccccc3C(=O)O)cc2[N+](=O)[O-])c1O do in these assays?
TAAR1 agonist: -1; rCAG RNA binder: 76*; TAAR1 antagonist: 5; rCAG binder conf: 86*; DNA CAG counter: 54*

What do the screens show for `CC1CCCCN1C(=S)Nc1ccc(S(=O)(=O)N2CCCCC2)cc1` (stereo not drawn)?
TAAR1 agonist: 13; rCAG RNA binder: 5; TAAR1 antagonist: 11

What do the screens show for `Cc1cccc(C)c1NC(=O)Cn1nnc(-c2ccncc2)n1`?
rCAG RNA binder: 1

Results for CCn1c(C)c(/C=N/Nc2nc3ccccc3s2)c2ccccc21 ?
TAAR1 agonist: 0; core dimer inh: -1; rCAG RNA binder: 47*; TAAR1 antagonist: 2; NS3 helicase inh: -4; rCAG binder conf: 32; DNA CAG counter: 15*

What do the screens show for `O=C(NCc1n[nH]c(=S)n1-c1ccc(Cl)c(Cl)c1)c1ccco1`?
TAAR1 agonist: 0; core dimer inh: -4; rCAG RNA binder: 4; TAAR1 antagonist: -8; NS3 helicase inh: 3

Results for CCn1c2ccccc2c2cc(NC(=O)CSc3nnc(-c4ccccc4)n3Cc3ccco3)ccc21 ?
rCAG RNA binder: 35*; rCAG binder conf: 27; DNA CAG counter: 15*

Screening data deposited in PubChem BioAssay by The Scripps Research Institute Molecular Screening Center.
